Data as given in PubChem BioAssay AID504490 (NMMLSC, 2011).
Screen size: about 340,000 compounds; about 1,100 (0.32%) were called active.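 How the source made its calls: active means inhibition above a set limit, near 3 SD of compounds lacking own fluorescence (cut at about 54% in these data); inactive means the rest.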 The list comes from a sample in which actives are over-represented; it also holds similar structures and randomly drawn compounds.

system: beta-arrestin 1 C-terminal peptide binding to AP2 beta2-adaptin appendage (human); test: inhibitors of beta-arrestin/AP2 binding, primary screen, biochemical, GPCR trafficking, flow cytometry (AID 504490); conditions: FITC-arrestin peptide / GST-AP2 beads, at 10 µM, stronger effect = higher value, AP2 beta2 appendage carries R879A mutation;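 further: plate controls were DMSO wells for no effect and 5 µM unlabelled arrestin peptide for full effect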
How it was run: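 Material – GST-tagged AP2 beta2-adaptin appendage (R879A) on 4 µm glutathione beads · Probe or stimulus – fluorescein-tagged arrestin peptide at 50 nM final · Timing – 12 min plus 1 h, RT · Detection – bead flow cytometry, FITC channel · Read-out basis – inhibition as reduced fluorescein signal on beads, percent · Medium – PBS plus Tween 20 (0.05%) and BSA (0.1%)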

inhibition, inactive:
O=C(CSc1nnc(-c2ccncc2)n1C1CCCCC1)Nc1ccccc1 0.57%
COc1cccc(C(=O)n2ccc(-c3cccs3)n2)c1 4.99%
Cn1c(SCc2nc3ccccc3s2)nnc1-c1ccc2c(c1)OCO2 -3.99%
N#CCSc1nn(-c2ccc(F)cc2)c(=S)s1 1.03%
CCNc1c(NS(=O)(=O)c2ccc(C3CCCCC3)cc2)c(=O)oc2ccccc12 27.9%
O=C(CNC(=O)c1ccc(Br)o1)Nc1ccccc1 7.78%
Cc1ccc2nsnc2c1S(=O)(=O)N1CCCC1C(=O)O (stereo not drawn) 19.9%
NS(=O)(=O)c1ccc(CCNC(=O)CNC(=O)Cc2ccccc2)cc1 3.4%
CCOc1ccc(C(C)=O)cc1COC(=O)CN1C(=O)NC2(CCCC2)C1=O 3.04%
O=C(NCCc1ccccn1)c1cc(-c2ccc(Cl)cc2)nc2ccccc12 13.5%
CC(C)(C)c1cnnn1-c1ccc([N+](=O)[O-])cc1 -1.38%
COc1ccccc1CNC(=O)COC(=O)c1cccs1 -6.34%
CCc1ccc(N(CC(=O)Nc2sc3c(c2C(=O)OC)CCCC3)S(C)(=O)=O)cc1 -5.8%
O=C(NNC(=O)C1C2CCC(C2)C1C(=O)O)c1ccc(Cl)cc1 (stereo not drawn) 10.1%
Cc1cccc(N2CCN(c3ccc(NC(=O)/C=C\C(=O)O)cc3)CC2)c1 15.9%
CCOc1ccccc1OCC(=O)Nc1ccccc1C(=O)NC1CC1 -8.99%
C=C1c2cccc(OC)c2O[C@H](C(=O)OCC)[C@@H]1CCCCCC -3.22%
Cc1ccc2[nH]cc(CCNC(=O)c3ccc([N+](=O)[O-])cc3)c2c1 5.19%
Brc1ccccc1C1N=C(c2ccccc2)NO1 (stereo not drawn) -3.82%
CC(Oc1ccccc1)C(=O)Nc1c2c(nn1-c1ccccc1)CS(=O)C2 (stereo not drawn) 4.67%
CC(=O)OC1CCC2C3CCC4=C(CC(F)C(=O)C4)C3CCC12C (stereo not drawn) -26.5%
O=C(CCCNS(=O)(=O)c1cccc2nsnc12)NCCN1CCN(c2ccccc2F)CC1 5.08%
CC(=O)c1c(C)[nH]c(C(=O)COC(=O)CCOc2ccc(C)cc2)c1C 5.24%
O=C(Nc1ccccc1N1CCOCC1)c1ccncc1 -0.66%
COc1cc(C2/C(=C(\O)c3ccc4c(c3)CC(C)O4)C(=O)C(=O)N2c2nnc(C)s2)cc(OC)c1OC (stereo not drawn) 18.6%
CC12COC3(C(=O)Nc4ccc(Cl)cn4)CC1CCC32C (stereo not drawn) 1.37%
Cc1cccc(Oc2c([N+](=O)[O-])c(=O)n(C)c3ccccc23)c1 8.99%
CC(Sc1ncnc2c1cnn2-c1ccccc1)C(=O)Nc1ccc(N2CCOCC2)cc1 (stereo not drawn) 52.7%
CCCCNC(=O)C1CCC(=O)N1CCc1ccccc1 (stereo not drawn) -2.64%
CCc1nnc(NC(=O)CCC(=O)N2CCN(c3cc(C)ccc3C)CC2)s1 27.2%
CCN(CC)Cc1c(C(=O)N/N=C/c2cccc(OCc3ccc(F)cc3)c2)nnn1-c1nonc1N -0.16%
COc1ccc(C2(CNC(=O)C(c3ccccc3)c3ccccc3)CCOCC2)cc1OC -2.16%
CCc1ccc(NC(=O)Nc2ccncc2)cc1 0.23%
O=C(CC12CC3CC(CC(C3)C1)C2)NCc1ccco1 5.06%
COc1ccc(-n2ncc3c2CC(C)(C)CC3NC(=O)CCc2c(C)noc2C)cc1 (stereo not drawn) 5.75%
CC(C)Cn1c(N)c(C(=O)COC(=O)CN2C(=O)C3CC=CCC3C2=O)c(=O)n(C)c1=O (stereo not drawn) 1.01%
CCC1(CC)NC(=O)N(CC(=O)OCC(=O)NC(=O)c2ccccc2)C1=O 5.01%
Cc1cc(NC(=O)CCS(=O)(=O)c2ccc(F)cc2)no1 -7.97%
CCc1noc(C)c1C(=O)N1CCCC(N2CCN(c3ccc(F)cc3)CC2)C1 (stereo not drawn) 7.14%
CC(C)C1C2=C(CC(C)(C)CC2=O)ON1c1ccccc1 (stereo not drawn) 14.7%
Cn1c(N)c(C(=O)COC(=O)c2cnc(Cl)c(Cl)c2)c(=O)n(C)c1=O -4.58%
c1ccc(Cc2ccc(OCCn3ccnc3)cc2)cc1 -5.61%
Cc1cccn2c(=O)c(/C=C(\C#N)C(N)=O)c(N3CCCCCC3)nc12 -21.3%
COc1ccc(NC(=O)c2sc(N3CCOCC3)nc2-c2ccccc2)c(OC)c1 18.7%
Cc1csc(NC(=O)C2=COCCO2)n1 17.8%
CCCCN(C(=O)CSCc1ccc(C)cc1)c1c(N)n(Cc2ccccc2)c(=O)[nH]c1=O -0.62%
O=C(NCc1ccco1)c1cc2sccc2n1Cc1ccc(F)cc1 1.12%

inhibition, active:
Cc1ccc(S(=O)(=O)N2CCCCC2)cc1NC(=O)c1cccnc1 65.4%
CCOc1ccc(-c2nnc(-c3ccco3)o2)cc1 55%
COc1cc2c(cc1OC)CN(C(=O)c1cc(=O)c3ccccc3o1)CC2 82.5%
CN(C)c1ccc(Nc2c3c4c(cccc4n(C)c2=O)C(=O)c2ccccc2-3)cc1 63.5%
Cc1ccc(C2(C)NC(=O)N(CC(=O)Nc3ccccc3C(=O)N3CCCCC3)C2=O)cc1 (stereo not drawn) 56.8%
Cc1cc(C(=O)OCC(=O)c2c(N)n(C)c(=O)n(C)c2=O)c(C)o1 104%
CN(C(=O)COC(=O)c1cc(=O)[nH]c2ccccc12)C1CCCCC1 54.7%
Oc1ccc(C2Nc3cccc4cccc(c34)N2)cc1 56.2%
Cc1cc(/C=C2\SC(=O)N(C)C2=O)c(C)n1-c1cccc(C(=O)O)c1 54.7%
CCC(C(=O)OC)n1cnc2c(oc3ccccc32)c1=O (stereo not drawn) 54.6%
Cc1ccc(S(=O)(=O)N2CCN(C(=O)c3ccccc3-c3nc4ccccc4s3)CC2)c(C)c1 66.5%
